Bioassay records (PubChem)
A selection: hits, their analogues and other compounds. The true share with any hit is near 1.9%.
M4 PAM = potentiates acetylcholine response at human M4 receptor; CHO-K1 hM4/Gqi5, Fluo-8 calcium fluorescence, ACh EC20; 0% = ACh EC20, 100% = maximal ACh; activation, % at 3 µM; 360,000 tested, 0.4% active;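 active = activation above its plate's cutoff, the mean activation of sample wells plus 3 SD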
CHRM5 PAM = potentiates acetylcholine response at human M5 receptor; CHO-K1 hM5, Fluo-8 calcium, ACh EC20 PAM; 0% = ACh EC20, 100% = ACh EC100; 360,000 tested, 0.3% active; activation, % at 3 µM;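 active = activation above the run cutoff, the mean activation of all test compounds plus 3 SD, cut at about 18% in these data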
Target sequence (P08912 whole entry, looked up): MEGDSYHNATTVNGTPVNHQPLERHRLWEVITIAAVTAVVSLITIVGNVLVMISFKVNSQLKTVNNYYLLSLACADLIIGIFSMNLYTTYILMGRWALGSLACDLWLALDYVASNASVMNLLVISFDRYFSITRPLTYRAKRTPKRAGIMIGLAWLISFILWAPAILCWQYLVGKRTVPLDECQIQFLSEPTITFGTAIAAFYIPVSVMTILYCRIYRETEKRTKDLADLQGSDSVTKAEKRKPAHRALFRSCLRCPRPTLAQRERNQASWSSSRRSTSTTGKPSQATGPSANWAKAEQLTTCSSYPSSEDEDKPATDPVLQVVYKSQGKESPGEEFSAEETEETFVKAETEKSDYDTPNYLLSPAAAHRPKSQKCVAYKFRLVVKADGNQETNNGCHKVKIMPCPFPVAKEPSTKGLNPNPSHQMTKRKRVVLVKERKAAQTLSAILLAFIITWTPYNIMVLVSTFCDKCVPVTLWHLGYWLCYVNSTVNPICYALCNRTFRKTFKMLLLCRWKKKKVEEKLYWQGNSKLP
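Assay system: CHO-K1 hM5 cells / Incubation: Fluo-8 loading 80 min at 37 °C plus 30 min room temperature / Technique: Fluo-8 calcium dye fluorescence, kinetic read / Repeats: single replicate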
M5 antag = blocks acetylcholine activation of human M5 receptor; P08912; CHO-hM5 cells, Fluo-8 calcium fluorescence, ACh EC80; inhibition, % at 3 µM; 360,000 tested, 0.59% active;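 active = inhibition above a per-plate cutoff, the mean of that plate's test compounds plus 3 SD, cut at about 27% in these data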
CHRM4 antagonist = blocks acetylcholine activation of human M4 receptor | CHO-hM4 cells, ACh EC80, Fluo-8 calcium fluorescence | AID 624125 | inhibition, % at 3 µM | 360,000 tested, 0.73% active;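 active = inhibition above its plate's cutoff, the mean inhibition of sample wells plus 3 SD, cut at about 27% in these data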
M5 ag = agonists of human muscarinic M5 receptor (CHRM5). P08912. CHO-K1 hM5 cells, Fluo-8 calcium fluorescence; 0% DMSO wells, 100% maximal acetylcholine response. activation, % at 3 µM. 360,000 tested, 0.19% active. AID 624037;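 active = activation above the run's mean over test compounds plus 3 SD, cut at about 23% in these data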;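 also: signal is peak over basal fluorescence ratio across the kinetic read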
M4 ag = CHRM4 agonism in calcium assay. CHO-K1 hM4/Gqi5, Fluo-8 calcium fluorescence; vehicle 0%, full acetylcholine response 100%. activation, % at 3 µM. 360,000 tested, 0.14% active. AID 624127. P08173;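 active = activation above the run mean over all test wells plus 3 SD, cut at about 32% in these data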;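 also: peak over basal fluorescence ratio per well then scaled between controls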
Of the large screens only hits and unclear results are named; the others gave an inactive call; ! = not active in a repeat.

O=C(NC1CC1)c1ccc2c(c1)N(Cc1ccccc1)CCS2	none
COc1ccc(NC(=S)NC(NC(=O)c2cccc(Cl)c2)C(Cl)(Cl)Cl)c([N+](=O)[O-])c1 (stereo unspecified)	M5 antag 39.3
COc1ccc2cc3[n+](cc2c1OC)CCc1cc2c(cc1-3)OCO2	CHRM4 antagonist 41!
CCC(C)(C)n1nnnc1C(c1ccc2ncccc2c1)N1CCCCCC1 (stereo unspecified)	none
CCCC(C(=O)Nc1ccc(S(=O)(=O)N2CCOCC2)cc1)c1ccccc1 (stereo unspecified)	M5 ag 23
O=C(CN1CCOCC1)NNC(=S)Nc1ccccc1	CHRM5 PAM 29
CCOc1ccccc1C(=O)NC(C(=O)NCCc1ccccn1)C(C)C (stereo unspecified)	none
Cc1cc2ccccc2n1CCNC(=O)c1ccc(Br)o1	M5 antag 27
COc1ccc(OCC(O)CN2CCC(CN3C(=O)c4cccc5cccc(c45)C3=O)CC2)cc1 (stereo unspecified)	CHRM4 antagonist 27.5
Cc1cc(C)n(S(=O)(=O)c2ccc(C(C)(C)C)cc2)n1	CHRM4 antagonist 29
CC1CCN(CCCCOc2ccc(Cl)cc2)CC1	none
CC(C)(C)NC(=O)NC(=O)CSc1ccc(S(=O)(=O)N2CCCCC2)cn1	none
N#C/C(=C\c1ccccc1)C(=O)NNS(=O)(=O)c1ccc(Br)cc1	CHRM5 PAM 19
CC(=O)Nc1ccccc1-c1nc2cc(C#N)c(C#N)cc2[nH]c1=O	none
Cc1cccc(C)c1-n1c(C)cc(/C=N\Nc2ccc([N+](=O)[O-])cn2)c1C	CHRM4 antagonist 35
Cc1cccnc1CN1CCN(Cc2nc(C(c3ccccc3)c3ccccc3)no2)CC1	CHRM4 antagonist 36.4
COc1ccc(CN2C(=O)CSCC2(C)C(=O)NCc2ccccc2)cc1OC (stereo unspecified)	none
CC(=O)Nc1ccc(NC(=O)CSc2nc3[nH]ncc3c(=O)n2-c2ccccc2)cc1	M4 PAM 20.3
O=c1c(Cl)c(Cl)cnn1Cc1nnc(-c2ccccc2Br)o1	M5 antag 101, CHRM4 antagonist 99, M5 ag 80, M4 ag 120
CC(=O)Nc1ccc(/C(C)=N/Nc2nc(N3CCOCC3)nc(N3CCOCC3)n2)cc1	none
Cc1cc2c(cc1C)CSC(c1ccccc1OC(=O)C(C)C)SC2	none
CCN(CC)C(=O)C1c2ccccc2Oc2ccccc21	M5 ag 53, M4 ag 33
COc1cc2ncnc(NCc3ccccc3)c2cc1OC	none
CNc1ccc2c3c(cccc13)C(=O)N(C)C2=O	M5 antag 43, CHRM4 antagonist 40, M5 ag 125, M4 ag 229
N=C1/C(=C\c2coc3ccccc3c2=O)C(=O)N=C2SC(c3ccncc3)=NN12	M5 antag 51, CHRM4 antagonist 28, M5 ag 65, M4 ag 41
O=C(c1ccc(Br)o1)N1CCN(C23CC4CC(CC(C4)C2)C3)CC1	CHRM4 antagonist 31
COc1cc(CCCN2C(N)=NC[C@H]2Cc2ccc(O)cc2)cc(OC)c1OC	CHRM5 PAM 18.1
O=C(C[C@@H]1C/C=C/CCCC(=O)O[C@H](c2ccccc2)CNC1=O)N[C@H](CO)Cc1ccccc1	none
C[C@@H]1CN([C@H](C)CO)C(=O)CCCn2nncc2CO[C@@H]1CN(C)S(=O)(=O)c1cccs1	none
COc1ccc(NC(=O)NC2(C(=O)N3CCCCC3)CCCCC2)cc1	none
Cc1ccc2c(c1)/C(=N/OS(=O)(=O)c1ccccc1)CCS2	none
N/C(Cc1ccccc1Sc1ccccc1)=N\O	none
COc1ccc2noc3c2c1C(=O)c1ccccc1-3	M5 antag 28, CHRM4 antagonist 36, M5 ag 51, M4 ag 59
Cc1sc2ncnc(Nc3ccccc3)c2c1C	none
C=CCN(c1ccccc1)S(=O)(=O)c1ccc(Cl)c(C(=O)OCC(=O)c2[nH]c(C)c(C(C)=O)c2C)c1	CHRM4 antagonist 27
CCOC(=O)C1CCN(S(=O)(=O)c2cn(C)c(=O)n(C)c2=O)CC1	CHRM4 antagonist 32
CC(=O)c1ccc(Nc2nc3ccccc3nc2NS(=O)(=O)c2cccs2)cc1	none
O=C(Cn1nnc(-c2ccccc2)n1)NNC(=O)c1cccc([N+](=O)[O-])c1	none
CC(C)OC(=O)c1c(NC(=O)CCC(=O)O)sc2c1CCCCC2	M4 PAM 21.4
NCCCCCc1nnc(SCc2cccc(Cl)c2)o1	M5 antag 80, CHRM4 antagonist 85
COc1cc([N+](=O)[O-])ccc1NC(=O)NCC1CCN(Cc2ccc(Cl)cc2)CC1	CHRM4 antagonist 31.8
CCCc1cc(=O)n2c([nH]c3ccccc32)c1C#N	M5 ag 31
CC(Oc1ccccc1)C(=O)Nc1ccc(C(N)=O)cc1 (stereo unspecified)	none
N#Cc1ccc(C(=O)Nc2nnc(-c3cccs3)o2)cc1	none
Cc1ccccc1NC(=O)CSc1[nH]c(=O)cc(C)c1C#N	none
CCc1ccc(NC(=O)CS(=O)CC(=O)Nc2ccc(F)cc2F)cc1 (stereo unspecified)	M4 PAM 31
Cc1c(O)c(S(=O)(=O)c2ccccc2)c(=O)n(-c2ccccc2)c1-c1ccccc1	CHRM4 antagonist 27
COc1ccc([C@@H]2CC=C(C(=O)O)[C@H](c3ccc(F)cc3)N2S(=O)(=O)c2ccccc2C)cc1	none
CC(C)OCCCN1CC(=O)N2C(c3ccccc3)c3[nH]c4ccccc4c3C[C@H]2C1=O (stereo partly specified)	none
CCCn1c(NC(=O)CN2C(=O)NC3(CCCC3)C2=O)nc2ccccc21	M4 PAM 23
Cc1ccccc1S(=O)(=O)Cc1ccc(C(=O)N2CCN(c3cccc(C)c3C)CC2)o1	CHRM4 antagonist 34
O=[N+]([O-])c1cccc(OCCCN2CCC(Cc3ccccc3)CC2)c1	CHRM4 antagonist 38
O=C(N/N=C/c1ccccc1)C(=O)N/N=C/c1ccccc1	none
COCc1cc(C)c2c(N)c(C#N)sc2n1	M4 PAM 34
COc1ccc(C(=O)CC(Sc2ccccc2N)c2ccc(OC)cc2)cc1 (stereo unspecified)	none
Cc1cc(C)c(C#N)c(SCC(=O)c2cccs2)n1	M4 PAM 75.4, CHRM4 antagonist 36.8
